Source: article PMC12444810 (Chemmedchem, 2025)
Non-standard residues stand in square brackets, D forms with d. Residues, ends and D or L forms follow the SMILES beside them. *: point of attachment. Phe(4-F) = N[C@@H](Cc1ccc(F)cc1)C(=O)O; Cbz = O=C(OCc1ccccc1)*

Key:
MeV‐F [1] = conditions: cited from earlier work; for IC50: reported value
Vero/SLAM cells = assay: CCK-8 cytotoxicity assay; format: cell-based; conditions: CCK-8 assay, 100 µM, 24 h; result in words
[2] = test system: fusion protein of canine distemper virus; conditions: cited from earlier work
[3] = PAMPA passive membrane permeability; format: in vitro ADME; conditions: for passive membrane permeability, in words: 10 µM, 13 h incubation, triplicate
[4] = test system: EGFP‐recombinant MeV (MeV‐EGFP); assay: Viral entry inhibition assay; format: cell-based, measles virus; conditions: ratio of IC50 values in the viral entry inhibition assay
Method in brief: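 Vero/hSLAM cells were infected with EGFP‑recombinant MeV in the presence of test compound for 1 h. Virus medium was removed and cells were kept 48 h in medium containing 100 µM of the parent fusion‑inhibitor peptide. Fluorescent infected cells were counted to give IC50, in triplicate. The ratio is taken against the parent peptide's IC50, measured under the same conditions.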

MeV‐F [5] = biological target: T1, MeV‐F (Measles virus, UniProt Q786F3); assay: Cell-to-cell fusion assay; format: cell-based; conditions: 0.5 µM peptide, triplicate (Figure S2)
T1 sequence (Q786F3 113-550 limits assumed): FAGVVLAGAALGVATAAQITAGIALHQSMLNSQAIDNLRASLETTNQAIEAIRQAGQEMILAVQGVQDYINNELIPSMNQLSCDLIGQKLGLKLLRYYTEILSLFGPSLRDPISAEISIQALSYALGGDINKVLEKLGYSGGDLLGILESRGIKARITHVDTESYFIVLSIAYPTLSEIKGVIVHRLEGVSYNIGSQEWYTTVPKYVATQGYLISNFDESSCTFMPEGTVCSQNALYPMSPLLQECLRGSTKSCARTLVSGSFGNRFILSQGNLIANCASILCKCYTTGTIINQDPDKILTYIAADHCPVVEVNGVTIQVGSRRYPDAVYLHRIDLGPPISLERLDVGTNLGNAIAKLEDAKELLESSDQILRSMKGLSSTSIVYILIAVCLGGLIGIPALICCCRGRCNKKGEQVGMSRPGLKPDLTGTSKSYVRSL
T1 sequence (Q786F3 24-112 limits assumed): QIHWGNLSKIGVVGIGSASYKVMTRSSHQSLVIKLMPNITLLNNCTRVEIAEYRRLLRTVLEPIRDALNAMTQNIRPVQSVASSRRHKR
Method in brief: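 Vero cells stably expressing human SLAM were transfected with plasmids encoding MeV‑F, MeV‑H and EGFP, then incubated with test compound for 24 h. Syncytium formation was judged by EGFP fluorescence imaging. Controls were cells without peptide and cells transfected with EGFP plasmid alone. Run in triplicate.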

O=C(O)CNC(=O)[C@H](Cc1ccccc1)NC(=O)[C@@H](Cc1ccccc1)NC(=O)OCc1ccccc1 [FIP] (Cbz-[dF]-Phe-Gly-OH)
IC50 (MeV‐F [1]): 1300 nM | cytotoxicity to Vero/SLAM cells (Vero/SLAM cells): did not exhibit cytotoxicity | inhibition of canine distemper virus fusion protein [2]: does not inhibit | passive membrane permeability, in words [3]: negligible level of permeability

NC(=O)CNC(=O)[C@H](Cc1ccc(F)cc1)NC(=O)[C@@H](Cc1ccccc1)NC(=O)OCc1ccccc1 [FIP‐F2pF‐NH2] (Cbz-[dF]-[Phe(4-F)]-Gly-NH2)
enhancement in inhibitory activity compared to FIP [4]: 23 fold | inhibition of syncytia formation, comparison of the two compounds (MeV‐F [5]): stronger inhibitor than FIP‐ZoF‐NH2 | cytotoxicity to Vero/SLAM cells (Vero/SLAM cells): did not exhibit cytotoxicity | Papp at 13 h, 10 µM [3]: 1.4 ± 0.1 ×10⁻⁶ cm/s

N=C(N)NCCC[C@@H](NC(=O)[C@H](Cc1ccccc1)NC(=O)[C@@H](Cc1ccccc1)NC(=O)OCc1ccccc1)C(N)=O [FIP‐G3r‐NH2] (Cbz-[dF]-Phe-[dR]-NH2)
IC50 (MeV‐F [1]): 210 nM | cytotoxicity to Vero/SLAM cells (Vero/SLAM cells): did not exhibit cytotoxicity | passive membrane permeability, in words [3]: did not passively permeate the lipid membrane

NC(=O)CNC(=O)[C@H](Cc1ccccc1)NC(=O)[C@@H](Cc1ccccc1)NC(=O)OCc1ccccc1 [FIP‐NH2] (Cbz-[dF]-Phe-Gly-NH2)
inhibitory activity compared to the original FIP (MeV‐F [1]; authors' previous study): slight improvement in inhibitory activity | Papp at 13 h, 10 µM [3]: 1.2 ± 0.2 ×10⁻⁶ cm/s
